Source: ChEMBL document CHEMBL1151482, “Phenolic constituents from the stem bark of Magnolia officinalis” (J Nat Prod, 2009)
Values after ≈ are worked out from the molar mass of the structure shown.

What was measured:
BV-2 = assay: Antiinflammatory activity in mouse BV2 cells assessed as inhibition of LPS-induced NO production after 24 hrs by Griess reagent method; format: functional, cell-based; conditions: BV-2, 24 h
How it was run: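 Microglial BV2 cells treated with test agents, then stimulated with LPS (0.5 µg/mL); nitrite accumulated in medium over 24 h measured with Griess reagent as NO readout; IC50 taken from concentration-response curves.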

[1] = test system: Radical scavenging activity; assay: Antioxidant activity assessed as DPPH free radical scavenging activity; format: functional
How it was run: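 Diluted drugs combined with DPPH solution in microplate; absorbance read at 517 nm; IC50 derived from concentration-response curves.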

[2] = Inhibition of NADPH oxidase-mediated ROS production in LPS-stimulated mouse BV2 cells after 20 mins by flow cytometry; format: cell-based; conditions: BV-2, 20 min
How it was run: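 BV2 cells preloaded with 2′,7′-dichlorofluorescin diacetate, exposed to test agents for 20 min, then LPS-stimulated; H2O2 quantified 30 min later by flow cytometry, expressed as mean channel fluorescence; IC50 from concentration-response curves.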

C=CCc1ccc(O)c(-c2cc(C=O)ccc2O)c1 [MAGNALDEHYDE]
IC50 (BV-2): 9.2 µg/mL (≈ 36.2 µM)

C=CCc1ccc(O)c(-c2cc(O)ccc2O)c1 [RANDAIOL]
IC50 (BV-2): 1.2 µg/mL (≈ 4.95 µM) | IC50 [1]: 21.6 µg/mL (≈ 89.2 µM)

C=CCc1cc(-c2cc(O)ccc2O)ccc1O [MAGNATRIOL B]
IC50 [2]: 20.6 µg/mL (≈ 85 µM) | IC50 (BV-2): 0.5 µg/mL (≈ 2.06 µM) | IC50 [1]: 27.6 µg/mL (≈ 114 µM)
